Experimental data of several laboratories.
CDK5 with p25: Cyclin-dependent kinase 5, with p25 (CDK5, Homo sapiens, UniProt Q00535)
SCN1A: Sodium channel protein type 1 subunit alpha (SCN1A, Homo sapiens, UniProt P35498)
RIPK2: Receptor-interacting serine/threonine-protein kinase 2 (RIPK2, Homo sapiens, UniProt O43353)

COc1cc(-c2cncc3c2CN(C)Cc2cc(N4CCNCC4)ccc2-3)cc(OC)c1OC — remaining activity (CDK5 with p25; enzyme activity, inhibitor; 1 µM): 109%
CC(=O)c1c(C)c2cnc(Nc3ccc(N4CCNCC4)cn3)nc2n(C2CCCC2)c1=O — activity vs control (CDK5 with p25; enzyme activity, inhibitor, ADP detection; 1 µM): 97%
C[C@H]1O[C@H](O[C@H]2[C@H](O)[C@@H](O)[C@@H](O[C@H]3[C@H](O)[C@@H](O)C(O)O[C@@H]3CO)O[C@@H]2CO)[C@H](O)[C@@H](O)[C@@H]1N[C@H]1C=C(CO)[C@@H](O)[C@H](O)[C@H]1O (stereo partly shown) — inhibition (Alpha-glucosidase MAL12 (MAL12, Saccharomyces cerevisiae S288c, UniProt P53341); enzyme activity, inhibitor, absorbance; 1000 µg/mL): 80.6%
Cc1nnc(SCC2=C(C(=O)O)N3C(=O)[C@@H](NC(=O)Cn4cnnn4)[C@H]3SC2)s1 — inhibition (SCN1A; ion current, inhibitor, patch clamp; 30 µM): 7.45%
Cc1cc([C@@H](C)Nc2ccccc2C(=O)O)c2nc(N3CCC(F)(F)CC3)c(C#N)c(=O)n2c1 — remaining binding (Focal adhesion kinase 1 (PTK2, Homo sapiens, UniProt Q05397); binding, competition with immobilised ligand; 10 µM): 100%
CCCN1C[C@H](CSC)C[C@@H]2c3cccc4[nH]cc(c34)C[C@H]21 — inhibition (SCN1A; ion current, inhibitor, patch clamp; 30 µM): 89.1%
CNc1ncc2c(/C=C/C(=O)N3CCC(OC)CC3)nn(Cc3cccc(C(F)(F)F)c3)c2n1 — remaining activity (RIPK2; enzyme activity, inhibitor, radiometric; 1 µM): 87%
C[C@@H]1CC2=C(CN1Cc1cccc(C#N)c1)C(=O)N(Cc1ccc(Br)cc1)C1=NCCN12 — ΔTm (ATP-dependent Clp protease proteolytic subunit, mitochondrial (CLPP, Homo sapiens, UniProt Q16740); thermal stability, DSF; 670 µM): 17.7 °C
C=CC(=O)N1CCC(COCC(=O)N2CCN(c3nc(-c4cnc(N)nc4C(F)F)nc(N4CCOC[C@@H]4C)n3)CC2)CC1 — remaining binding (RIPK2; binding, competition with immobilised ligand; 1 µM): 95%
Nc1c(Br)cc(Br)cc1CN[C@H]1CC[C@H](O)CC1 — inhibition (SCN1A; ion current, inhibitor, patch clamp; 10 µM): 33.3%
